Experimental data: ChEMBL document CHEMBL2010673, “Structure-activity relationship of pyrrole based S-nitrosoglutathione reductase inhibitors: carboxamide modification” (Bioorg Med Chem Lett, 2012)
Calls of active or inactive are those of the source. Unless noted, the calls are words filed in the database; no cut-off is given here.

What was measured:
[1] = target: 5-hydroxytryptamine receptor 2B (Homo sapiens) (UniProt P41595); assay: Inhibition of 5HT2b receptor at 10 uM by radioligand displacement assay
Outline: (§1)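 Off-target radioligand binding panel. Test compound at 10 µM. Each assay had at least 6 control wells, with or without vehicle, for soluble compounds. Values are percent inhibition of radioligand binding. ≥50% inhibition was scored as a positive response.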

[2] = target: Sodium-dependent serotonin transporter (Homo sapiens) (UniProt P31645); assay: Inhibition of 5HT transporter at 10 uM by radioligand displacement assay; outline: as §1
[3] = target: Mu-type opioid receptor (Homo sapiens) (UniProt P35372); assay: Inhibition of Mu opioid receptor at 10 uM by radioligand displacement assay; outline: as §1
[4] = target: 5-hydroxytryptamine receptor 6 (Homo sapiens) (UniProt P50406); assay: Inhibition of 5HT6 receptor at 10 uM by radioligand displacement assay; outline: as §1
[5] = Inhibition of GABA receptor at 10 uM by radioligand displacement assay; outline: as §1
[6] = target: 5-hydroxytryptamine receptor 2A (Homo sapiens) (UniProt P28223); assay: Inhibition of 5HT2A receptor at 10 uM by radioligand displacement assay; outline: as §1
[7] = target: Histamine H2 receptor (Homo sapiens) (UniProt P25021); assay: Inhibition of H2 receptor at 10 uM by radioligand displacement assay; outline: as §1
[8] = target: Vasoactive intestinal polypeptide receptor 1 (Homo sapiens) (UniProt P32241); assay: Inhibition of VPAC1 receptor at 10 uM by radioligand displacement assay; outline: as §1
[9] = target: B2 bradykinin receptor (Homo sapiens) (UniProt P30411); assay: Inhibition of B2 receptor at 10 uM by radioligand displacement assay; outline: as §1
[10] = Inhibition of sst receptor at 10 uM by radioligand displacement assay
Outline: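 Off-target panel: radioligand binding to each receptor, channel or transporter with test compound at 10 µM; activity reported as percent inhibition of specific binding. At least 6 control wells with or without vehicle per assay. Inhibition of 50% or greater counted as a positive response.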

[11] = target: Nociceptin receptor (Homo sapiens) (UniProt P41146); assay: Inhibition of NOP receptor at 10 uM by radioligand displacement assay; outline: as §1
[12] = target: D(2) dopamine receptor (Homo sapiens) (UniProt P14416); assay: Inhibition of D2S receptor at 10 uM by radioligand displacement assay; outline: as §1
[13] = Inhibition of Kv channel at 10 uM by radioligand displacement assay; outline: as §1
[14] = target: Translocator protein (Homo sapiens) (UniProt P30536); assay: Inhibition of Benzodiazepine receptor at 10 uM by radioligand displacement assay; outline: as §1
[15] = test system: Mus musculus; assay: Antiasthamatic activity against ovalbumin-induced asthma in ovalbumin-sensitized BALB/c mouse assessed as inhibition of methacholine-induced bronchoconstriction at 1 mg/kg, iv administered 24 hrs prior to methacholine-challenge by plethysmography; assay type: functional, organism-based; set-up: dose 1 mg/kg
Outline: (§2)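 Mice made asthmatic by ovalbumin exposure. A single 1 mg/kg IV dose was given 24 h before aerosolized methacholine challenge. Controls received IV PBS vehicle or three inhaled doses of Combivent (5.2 mg/kg albuterol + 0.9 mg/kg ipratropium) at 48, 24 and 1 h before challenge. Bronchoconstriction was read by whole-body plethysmography, and eosinophils were counted in BALF. Data are mean ± SEM, 10 mice per group.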

[16] = test system: Mus musculus; assay: Toxicity in CD1 mouse assessed as adverse effect in liver at 10 mg/kg, iv qd administered for 5 days; assay type: organism-based; set-up: dose 10 mg/kg, route intravenous; conditions: in vivo, 120 h
Outline: (§3)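 Male CD-1 mice dosed IV once daily for 5 days at 1, 10 or 50 mg/kg. Toxicity judged by histology of liver, spleen and thymus, and a no-observed-adverse-effect level (NOAEL) derived from the study.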

[17] = test system: Mus musculus; assay: Antiasthamatic activity against ovalbumin-induced asthma in ovalbumin-sensitized BALB/c mouse assessed as inhibition of methacholine-induced eosinophil infiltration in bronchoalveolar lavage fluid at 1 mg/kg, iv administered 24 hrs prior to methacholine-challenge by light microscopy; assay type: functional, organism-based; set-up: dose 1 mg/kg; conditions: Lung; outline: as §2
[18] = Toxicity in iv dosed CD1 mouse administered qd for 5 days; assay type: organism-based; conditions: in vivo; outline: as §3
[19] = test system: Mus musculus; assay: Toxicity in CD1 mouse assessed as adverse effect in thymus iv qd administered for 5 days; conditions: in vivo, 120 h
[20] = test system: Mus musculus; assay: Toxicity in CD1 mouse assessed as adverse effect in liver at 50 mg/kg, iv qd administered for 5 days; assay type: organism-based; set-up: dose 50 mg/kg, route intravenous; conditions: in vivo, 120 h; outline: as §3
[21] = test system: Mus musculus; assay: Toxicity in CD1 mouse assessed as adverse effect in spleen at 10 mg/kg, iv qd administered for 5 days; assay type: organism-based; set-up: dose 10 mg/kg, route intravenous; conditions: in vivo, 120 h; outline: as §3
[22] = test system: Mus musculus; assay: Toxicity in CD1 mouse assessed as adverse effect in thymus at 50 mg/kg, iv qd administered for 5 days; assay type: organism-based; set-up: dose 50 mg/kg, route intravenous; conditions: in vivo, 120 h; outline: as §3
[23] = test system: Mus musculus; assay: Toxicity in CD1 mouse assessed as adverse effect in spleen at 50 mg/kg, iv qd administered for 5 days; assay type: organism-based; set-up: dose 50 mg/kg, route intravenous; conditions: in vivo, 120 h; outline: as §3
[24] = test system: Mus musculus; assay: Toxicity in CD1 mouse assessed as adverse effect in thymus at 10 mg/kg, iv qd administered for 5 days; assay type: organism-based; set-up: dose 10 mg/kg, route intravenous; conditions: in vivo, 120 h; outline: as §3

Sequence of D(2) dopamine receptor (Homo sapiens) (P14416 whole entry): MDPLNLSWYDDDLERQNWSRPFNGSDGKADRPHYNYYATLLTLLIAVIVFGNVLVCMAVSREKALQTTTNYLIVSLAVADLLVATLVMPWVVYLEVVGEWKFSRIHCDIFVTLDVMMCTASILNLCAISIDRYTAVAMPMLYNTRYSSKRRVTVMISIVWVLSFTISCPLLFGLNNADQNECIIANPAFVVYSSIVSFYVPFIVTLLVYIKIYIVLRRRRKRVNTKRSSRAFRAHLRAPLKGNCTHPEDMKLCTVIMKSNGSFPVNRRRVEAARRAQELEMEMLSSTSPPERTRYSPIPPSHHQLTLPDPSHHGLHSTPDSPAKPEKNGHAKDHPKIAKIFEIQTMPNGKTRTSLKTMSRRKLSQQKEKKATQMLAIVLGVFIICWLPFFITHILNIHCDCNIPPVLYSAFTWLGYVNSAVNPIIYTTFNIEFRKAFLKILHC
Sequence of Nociceptin receptor (Homo sapiens) (P41146 whole entry): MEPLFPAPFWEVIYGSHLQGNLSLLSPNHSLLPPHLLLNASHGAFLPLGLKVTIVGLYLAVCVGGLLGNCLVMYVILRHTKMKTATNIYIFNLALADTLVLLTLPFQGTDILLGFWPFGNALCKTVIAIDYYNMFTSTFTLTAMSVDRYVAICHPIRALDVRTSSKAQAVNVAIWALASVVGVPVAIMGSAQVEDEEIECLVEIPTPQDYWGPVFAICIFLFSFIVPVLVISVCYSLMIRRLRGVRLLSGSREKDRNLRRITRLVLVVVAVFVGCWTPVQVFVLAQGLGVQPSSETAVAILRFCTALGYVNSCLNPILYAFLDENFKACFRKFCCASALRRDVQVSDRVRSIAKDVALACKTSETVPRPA
Sequence of Sodium-dependent serotonin transporter (Homo sapiens) (P31645 whole entry, looked up): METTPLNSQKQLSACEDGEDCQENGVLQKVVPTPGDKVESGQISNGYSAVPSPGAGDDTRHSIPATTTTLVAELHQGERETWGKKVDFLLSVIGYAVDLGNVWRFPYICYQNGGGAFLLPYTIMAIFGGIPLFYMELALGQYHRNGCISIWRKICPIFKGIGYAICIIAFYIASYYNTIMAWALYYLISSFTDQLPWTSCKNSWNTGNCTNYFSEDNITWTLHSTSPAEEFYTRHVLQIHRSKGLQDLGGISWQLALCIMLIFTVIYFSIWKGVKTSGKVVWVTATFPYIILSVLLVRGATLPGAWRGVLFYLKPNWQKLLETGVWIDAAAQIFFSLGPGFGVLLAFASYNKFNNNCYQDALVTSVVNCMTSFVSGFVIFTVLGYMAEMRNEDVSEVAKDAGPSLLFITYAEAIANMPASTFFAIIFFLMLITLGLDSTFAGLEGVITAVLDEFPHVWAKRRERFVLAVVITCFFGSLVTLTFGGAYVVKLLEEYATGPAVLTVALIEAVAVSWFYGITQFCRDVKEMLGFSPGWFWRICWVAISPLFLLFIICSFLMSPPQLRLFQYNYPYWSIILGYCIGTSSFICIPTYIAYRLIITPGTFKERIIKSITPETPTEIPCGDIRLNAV
Sequence of Translocator protein (Homo sapiens) (P30536 whole entry): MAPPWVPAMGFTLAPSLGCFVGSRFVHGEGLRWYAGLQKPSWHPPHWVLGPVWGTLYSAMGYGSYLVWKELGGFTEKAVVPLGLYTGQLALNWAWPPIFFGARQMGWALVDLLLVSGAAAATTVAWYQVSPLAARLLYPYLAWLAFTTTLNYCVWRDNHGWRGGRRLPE
Sequence of Mu-type opioid receptor (Homo sapiens) (P35372 whole entry): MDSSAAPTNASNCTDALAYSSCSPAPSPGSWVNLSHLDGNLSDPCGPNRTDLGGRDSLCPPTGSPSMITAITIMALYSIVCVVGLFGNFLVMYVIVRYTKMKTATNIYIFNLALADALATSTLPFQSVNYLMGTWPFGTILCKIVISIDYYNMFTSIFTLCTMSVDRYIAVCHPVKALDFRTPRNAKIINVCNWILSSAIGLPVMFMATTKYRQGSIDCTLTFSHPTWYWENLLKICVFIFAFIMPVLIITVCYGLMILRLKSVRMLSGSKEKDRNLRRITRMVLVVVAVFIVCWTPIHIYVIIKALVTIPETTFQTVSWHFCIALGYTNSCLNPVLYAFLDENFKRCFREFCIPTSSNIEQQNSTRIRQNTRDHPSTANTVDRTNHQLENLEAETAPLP
Sequence of B2 bradykinin receptor (Homo sapiens) (P30411 whole entry): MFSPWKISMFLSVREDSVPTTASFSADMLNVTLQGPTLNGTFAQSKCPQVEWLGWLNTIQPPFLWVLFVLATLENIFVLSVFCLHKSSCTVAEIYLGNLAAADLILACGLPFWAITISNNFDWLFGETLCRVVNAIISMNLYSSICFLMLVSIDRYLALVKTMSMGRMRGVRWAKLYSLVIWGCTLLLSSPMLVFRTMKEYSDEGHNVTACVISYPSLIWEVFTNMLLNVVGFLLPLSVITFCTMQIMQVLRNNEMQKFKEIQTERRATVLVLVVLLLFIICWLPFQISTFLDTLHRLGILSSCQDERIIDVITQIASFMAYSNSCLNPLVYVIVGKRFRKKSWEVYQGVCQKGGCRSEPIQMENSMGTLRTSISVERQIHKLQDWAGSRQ
Sequence of 5-hydroxytryptamine receptor 6 (Homo sapiens) (P50406 whole entry): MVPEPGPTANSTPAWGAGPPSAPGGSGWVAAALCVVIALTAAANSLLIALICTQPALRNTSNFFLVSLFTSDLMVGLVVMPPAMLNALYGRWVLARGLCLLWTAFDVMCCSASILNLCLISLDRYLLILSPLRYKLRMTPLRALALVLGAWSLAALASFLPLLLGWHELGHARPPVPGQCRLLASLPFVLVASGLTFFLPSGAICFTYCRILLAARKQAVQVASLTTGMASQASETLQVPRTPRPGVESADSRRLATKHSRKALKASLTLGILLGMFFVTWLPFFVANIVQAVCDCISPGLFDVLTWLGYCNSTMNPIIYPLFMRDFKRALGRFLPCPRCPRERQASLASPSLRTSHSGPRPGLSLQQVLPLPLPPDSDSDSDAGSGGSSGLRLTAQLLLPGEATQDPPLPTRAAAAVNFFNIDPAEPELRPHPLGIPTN
Sequence of 5-hydroxytryptamine receptor 2A (Homo sapiens) (P28223 whole entry): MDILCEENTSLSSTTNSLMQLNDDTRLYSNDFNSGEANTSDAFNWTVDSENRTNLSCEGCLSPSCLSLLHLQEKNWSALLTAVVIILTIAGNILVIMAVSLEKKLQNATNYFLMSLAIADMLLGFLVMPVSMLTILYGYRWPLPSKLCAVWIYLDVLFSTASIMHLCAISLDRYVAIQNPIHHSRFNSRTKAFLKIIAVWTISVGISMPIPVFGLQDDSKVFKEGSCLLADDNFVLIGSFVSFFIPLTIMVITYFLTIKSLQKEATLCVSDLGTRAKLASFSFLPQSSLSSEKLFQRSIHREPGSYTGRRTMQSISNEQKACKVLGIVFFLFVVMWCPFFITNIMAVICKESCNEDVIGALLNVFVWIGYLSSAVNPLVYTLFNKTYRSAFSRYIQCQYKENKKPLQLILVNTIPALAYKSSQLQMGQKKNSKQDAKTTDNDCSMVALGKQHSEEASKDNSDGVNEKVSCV
Sequence of Histamine H2 receptor (Homo sapiens) (P25021 whole entry): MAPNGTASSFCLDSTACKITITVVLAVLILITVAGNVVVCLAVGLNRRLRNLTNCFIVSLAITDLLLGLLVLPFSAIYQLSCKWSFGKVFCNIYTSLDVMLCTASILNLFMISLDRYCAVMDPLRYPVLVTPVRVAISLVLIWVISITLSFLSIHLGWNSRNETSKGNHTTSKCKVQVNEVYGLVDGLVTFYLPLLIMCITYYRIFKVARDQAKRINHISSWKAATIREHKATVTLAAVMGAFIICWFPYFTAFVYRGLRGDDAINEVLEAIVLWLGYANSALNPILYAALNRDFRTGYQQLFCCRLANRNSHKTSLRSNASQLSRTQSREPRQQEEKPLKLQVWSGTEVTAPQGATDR
Sequence of Vasoactive intestinal polypeptide receptor 1 (Homo sapiens) (P32241 whole entry): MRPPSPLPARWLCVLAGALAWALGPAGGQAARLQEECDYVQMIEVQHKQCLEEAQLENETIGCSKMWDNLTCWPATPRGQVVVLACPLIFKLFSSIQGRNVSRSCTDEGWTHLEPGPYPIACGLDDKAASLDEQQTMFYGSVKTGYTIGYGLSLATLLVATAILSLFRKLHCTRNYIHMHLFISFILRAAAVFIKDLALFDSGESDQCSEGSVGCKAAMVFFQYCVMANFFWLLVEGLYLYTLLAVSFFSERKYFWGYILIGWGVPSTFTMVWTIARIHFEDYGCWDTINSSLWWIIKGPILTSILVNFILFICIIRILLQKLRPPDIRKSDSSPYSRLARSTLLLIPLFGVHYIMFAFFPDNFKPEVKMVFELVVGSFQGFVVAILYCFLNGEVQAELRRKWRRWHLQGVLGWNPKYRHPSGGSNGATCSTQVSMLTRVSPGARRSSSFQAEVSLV
Sequence of 5-hydroxytryptamine receptor 2B (Homo sapiens) (P41595 whole entry): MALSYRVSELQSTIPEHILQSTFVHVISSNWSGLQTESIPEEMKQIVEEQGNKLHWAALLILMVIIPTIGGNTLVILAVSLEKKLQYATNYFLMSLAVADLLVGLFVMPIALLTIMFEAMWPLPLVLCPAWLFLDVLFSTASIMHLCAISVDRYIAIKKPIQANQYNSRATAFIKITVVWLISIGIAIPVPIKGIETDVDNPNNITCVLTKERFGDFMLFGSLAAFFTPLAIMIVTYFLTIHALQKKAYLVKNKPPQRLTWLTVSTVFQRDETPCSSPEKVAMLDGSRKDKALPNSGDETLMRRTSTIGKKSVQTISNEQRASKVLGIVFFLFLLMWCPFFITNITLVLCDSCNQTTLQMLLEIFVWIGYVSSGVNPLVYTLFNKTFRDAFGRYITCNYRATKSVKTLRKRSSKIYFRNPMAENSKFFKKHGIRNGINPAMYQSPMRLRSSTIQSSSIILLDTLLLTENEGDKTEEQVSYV

| inhibition [1] | inhibition [2] | inhibition [3] | inhibition [4] | inhibition [5] | inhibition [6] | inhibition [7] | inhibition [8] | inhibition [9] | inhibition [10] | inhibition [11] | inhibition [12] | inhibition [13] | inhibition [14] | Structure (SMILES) | other results |
| --- | --- | --- | --- | --- | --- | --- | --- | --- | --- | --- | --- | --- | --- | --- | --- |
| inactive | inactive | inactive | inactive | inactive | inactive | inactive | inactive | inactive | inactive | inactive | inactive | inactive | inactive | Cc1cc(NS(C)(=O)=O)ccc1-n1c(CCC(=O)O)ccc1-c1ccc(-n2ccnc2)cc1 |  |
| inactive | inactive | inactive | inactive | inactive | inactive | inactive | inactive | inactive | inactive | inactive | inactive | inactive | inactive | Cc1cc(NS(C)(=O)=O)ccc1-n1c(CCC(=O)O)ccc1-c1ccc(-n2ccnc2C)s1 | Activity [15]: Active; Activity [16]: Toxic; Activity [17]: Active; NOAEL at 120 h [18]: 1 mg/kg/day; Activity [19]: Toxic; Activity [20]: Toxic; Activity [21]: Toxic; Activity [22]: Toxic; Activity [23]: Toxic; Activity [24]: Toxic |
